Test results published in ChEMBL document CHEMBL1240369, “Antiviral efficacy of the novel compound BIT225 against HIV-1 release from human macrophages” (Antimicrob Agents Chemother, 2010).
Calls of active or inactive are those of the source. No cut-off for these calls is given here.

How the values were obtained:
[1] = Selectivity index, ratio of TC50 for human MDM cells to EC50 for HIV1 1064.52 infected in human MDM cells; type: toxicity, cell-based; conditions: read-out: Selectivity Index
[2] = system: Human immunodeficiency virus 1; assay: Antiviral activity against HIV1 Ba-L in 14 days differentiated human MDM assessed as decrease in intracellular viral protein at 10 uM after 7 days by Western blot analysis; type: functional, organism-based
How it was run: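 Day 14 MDM were chronically infected with HIV-1 Ba-L, then given 10 μM compound or DMSO and harvested on day 28. Lysates with equal total protein (checked by β-actin) were run on a 10% polyacrylamide gel and blotted to nitrocellulose. Blots were probed with HIV-1-seropositive human serum, then HRP anti-human IgG.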

[3] = system: Human immunodeficiency virus 1; assay: Antiviral activity against HIV1 Ba-L in human MDM assessed as inhibition integration of virus to host cell genome at 10 nM; type: functional, organism-based
[4] = Selectivity index, ratio of TC50 for human MDM cells to EC50 for HIV1 98IN017 infected in human MDM cells; type: toxicity, cell-based; conditions: read-out: Selectivity Index
[5] = Selectivity index, ratio of TC50 for human MDM cells to EC50 for HIV1 G-92NG003-G3 infected in human MDM cells; type: toxicity, cell-based; conditions: read-out: Selectivity Index
[6] = Inhibition of Vpu ion channel in HIV1 98IN017 in human MDM assessed as inhibition of vrius release; parameters: species or system Human immunodeficiency virus 1
[7] = system: Human immunodeficiency virus 2; assay: Antiviral activity against 0.05 MOI HIV2 noncytopathic strain chronically infected in 7-14 days differentiated human MDM cells assessed as viral inhibition measured after 7 days; type: functional
How it was run: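 Day 14 MDM from three seronegative donors were infected at MOI 0.05 for 7 days, then washed free of extracellular virus. Cultures then ran a further 7 days with or without 10 μM BIT225, from day 21. Day 28 supernatants were assayed by RT activity ELISA. Percent inhibition was taken versus untreated controls, as mean of three donors.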

MDM = assay: Inhibition of Vpu ion channel in 0.01 MOI HIV1 Ba-L infected in 7 days differentiated human MDM cells assessed as number of gag copy; type: cell-based; conditions: Human immunodeficiency virus 1
How it was run: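 MDM differentiated for 7, 10 or 14 days were infected with HIV-1 Ba-L across a range of MOIs, washed three times with PBS and cultured 7 days with 10 μM compound or equal-volume DMSO. On day 7 postinfection, supernatant RT activity was measured (and infectivity on TZM-bl cells). Cell lysates went to real-time PCR for LTR-gag DNA, normalised to albumin copies.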

[8] = system: Human immunodeficiency virus 1; assay: Antiviral activity against HIV1 Ba-L […] assessed as inhibition integration of virus to host cell genome at 10 uM; type: functional; parameters: scale not given: the % may be the effect or the level left
How it was run: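 Run in TZM-bl indicator cells (HIV-1 integration activates luciferase), not MDM, infected with HIV-1Ba-L in the presence of BIT225 across 0.3125 to 10 μM. Lysates were given luciferin and light was read on an illuminometer. Percent inhibition of integration was taken relative to DMSO-treated control. Data are from three separate experiments.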

For Cn1cc(-c2cccc3cc(C(=O)NC(=N)N)ccc23)cn1, the selectivity ratio [1] was 61.9, the Activity [2] was “inactive” and the Activity [3] was “Active”. It also gave a selectivity ratio [4] of 4.8, a selectivity ratio [5] of 131 and an EC50 [6] of 42.2 µM. For the same molecule, the “inhibition (INH)” value [7] was 13.4%, the Activity (MDM) was 1160 and the Activity [8] was 6%.
